Assay results taken from ChEMBL document CHEMBL1926596, “Synthesis and antimalarial evaluation of novel isocryptolepine derivatives” (Bioorg Med Chem, 2011).
pIC50: −log10 of the molar value. Where a name gives a salt, the structure may show the parent alone.

Experiments:
[1] = Selectivity index, ratio of IC50 for mouse 3T3 cells to IC50 for chloroquine-resistant Plasmodium falciparum W2mef; assay type: toxicity, cell-based, NIH3T3; conditions: read-out: Ratio IC50
Outline: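 The ratio uses the W2mef antiplasmodial IC50 and the IC50 in 3T3 mouse embryonic fibroblasts. Cells were seeded 24 h earlier at 7500/well on 1% gelatine, 37 °C, 5% CO2. Serial dilutions were added in quadruplicate with a vehicle control for 48 h. MTT (1 mg/mL, 60 min, 37 °C) was solubilised in DMSO and read at 595 nm. IC50 came from nonlinear regression after DMSO correction, with at least 3 runs.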

[2] = system: Plasmodium falciparum; assay: Antimalarial activity against chloroquine-sensitive Plasmodium falciparum 3D7 infected in human erythrocytes assessed as inhibition of [3H]hypoxanthine incorporation after 48 hrs by beta liquid scintillation counting method; assay type: functional, organism-based
Outline: (§1)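 Hydrochloride salts, from DMSO/water stocks (final DMSO <0.05%), added in triplicate to parasites cultured in RPMI 1640 HEPES with L-glutamine, gentamicin, hypoxanthine and 10% pooled human plasma at 37 °C under 3–9% oxygen. Radiolabel was added, then 48 h incubation, freeze-thaw, filtermat harvest and scintillation counting. Uninfected and infected drug-free controls were included. IC50 came from nonlinear regression of log-dose–response curves, with at least 3 separate runs.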

[3] = system: NIH3T3; assay: Cytotoxicity against mouse 3T3 cells after 48 hrs by MTT assay; assay type: cell-based; conditions: NIH3T3, 48 h
Outline: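 Cells seeded at 7500 per well on 1% gelatine-coated plates 24 h before testing (37 °C, 5% CO2, humidified). Test agents given as hydrochloride salts in DMSO/water stocks, diluted in RPMI, serially diluted, added in quadruplicate, with vehicle and drug-free controls. After 48 h, MTT (1 mg/mL in RPMI) for 60 min, DMSO solubilisation, absorbance 595 nm. At least three separate runs; IC50 by non-linear regression after DMSO correction.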

[4] = system: Plasmodium falciparum; assay: Antimalarial activity against chloroquine-resistant Plasmodium falciparum W2mef infected in human erythrocytes assessed as inhibition of [3H]hypoxanthine incorporation after 48 hrs by beta liquid scintillation counting method; assay type: functional, organism-based; outline: as §1
[5] = system: Plasmodium falciparum; assay: Antimalarial activity against Plasmodium falciparum K1; assay type: functional, organism-based

Molecule `Cn1cc2c3cc(Br)ccc3nc-2c2cc(Br)ccc21` has a selectivity ratio [1] of 23, a pIC50 [2] of 6.90 and a pIC50 [3] of 5.59. It also gave a pIC50 [4] of 6.95.
Molecule `Cn1cc2c3cc(Br)ccc3nc-2c2cc(Cl)ccc21` has a selectivity ratio [1] of 106, a pIC50 [2] of 7.24 and a pIC50 [3] of 5.05. The pIC50 [4] was 7.07.
Molecule `Cc1ccc2c3cn(C)c4ccccc4c-3nc2c1` has a selectivity ratio [1] of 2.7, a pIC50 [2] of 6.35 and a pIC50 [3] of 5.68. For the same molecule, the pIC50 [4] was 6.12.
`Cn1cc2c3cc(Br)ccc3nc-2c2ccccc21` showed a selectivity ratio [1] of 11, a pIC50 [2] of 7.07 and a pIC50 [3] of 5.71. For the same molecule, the pIC50 [4] was 6.74.
Molecule `Cn1cc2c3cc(Br)ccc3nc-2c2ccc(Cl)cc21` has a selectivity ratio [1] of 26, a pIC50 [2] of 7.30 and a pIC50 [3] of 5.58. The pIC50 [4] was 7.00.
`CCCCN(CCCC)CC(O)c1cc(Cl)cc2c1-c1ccc(Cl)cc1/C2=C/c1ccc(Cl)cc1` (centres undefined) [LUMEFANTRINE] showed a pIC50 [4] of 7.25.
Molecule `Cc1cc2nc3c4ccccc4n(C)cc-3c2cc1Br` has a selectivity ratio [1] of 19, a pIC50 [2] of 7.21 and a pIC50 [3] of 5.60. It also gave a pIC50 [4] of 6.88.
`Cn1cc2c3ccccc3nc-2c2ccc(Cl)cc21` gave a selectivity ratio [1] of 7.3, a pIC50 [2] of 6.89 and a pIC50 [3] of 5.65. The pIC50 [4] was 6.50.
`Cn1cc2c3cc(Cl)ccc3nc-2c2ccccc21` gave a selectivity ratio [1] of 9.6, a pIC50 [2] of 6.93 and a pIC50 [3] of 5.68. For the same molecule, the pIC50 [4] was 6.66.
`CCN(CC)CCCC(C)Nc1ccnc2cc(Cl)ccc12` (centres undefined) [CHLOROQUINE] gave a pIC50 [3] of 4.14.
For `Cn1cc2c3ccccc3nc-2c2ccccc21` [ISOCRYPTOLEPINE HYDROCHLORIDE], the selectivity ratio [1] was 1.9, the pIC50 [2] was 6.18 and the pIC50 [3] was 5.66. The pIC50 [4] was 5.93.
`Cn1c2c3cc(Br)ccc3nc-2cc2cc(Br)ccc21` showed a pIC50 [5] of 7.31.
